Assay results reported in ChEMBL document CHEMBL1142278, “Efficient inhibition of iron superoxide dismutase and of Trypanosoma cruzi growth by benzo[g]phthalazine derivatives functionalized with one or two imidazole rings” (J Med Chem, 2008).

Tests used:
Trypanosoma cruzi [1] = test: Antiparasitic activity against Trypanosoma cruzi epimastigotes after 24 hrs; assay type: functional, organism-based
How it was run: (§1)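 Epimastigotes were cultured with compound at 2.5, 25 and 125 µM, and growth inhibition was read at 24, 48 or 72 h. IC50 was calculated by linear regression from Kc values at those concentrations. Results are the average of three separate determinations.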

Trypanosoma cruzi [2] = test: Antiparasitic activity against Trypanosoma cruzi epimastigotes after 48 hrs; assay type: functional, organism-based; how it was run: as §1
Trypanosoma cruzi [3] = test: Antiparasitic activity against Trypanosoma cruzi epimastigotes after 72 hrs; assay type: functional, organism-based; how it was run: as §1
[4] = Toxicity in african green monkey Vero cells after 72 hrs; assay type: cell-based; conditions: African green monkey (Chlorocebus sabaeus)
How it was run: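 Vero cells were cultured with compound for 72 h. The cytotoxic IC50 was derived by linear regression from Kc values at 2.5, 25 and 125 µM. Results are the average of three separate determinations.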

[5] = target: Superoxide dismutase [Cu-Zn] (Homo sapiens) (UniProt P00441); test: inhibition of CuZn-SOD in human erythrocytes at 2.5 uM; assay type: cell-based
[6] = target: Superoxide dismutase [Cu-Zn] (Homo sapiens) (UniProt P00441); test: inhibition of CuZn-SOD in human erythrocytes at 25 uM; assay type: cell-based
[7] = target: Superoxide dismutase [Cu-Zn] (Homo sapiens) (UniProt P00441); test: inhibition of CuZn-SOD in human erythrocytes at 125 uM; assay type: cell-based
Trypanosoma cruzi [8] = test: Antiparasitic activity against Trypanosoma cruzi in Vero cells assessed as reduction of infection rate at 10 uM relative to control; assay type: functional; set-up: scale not given: the % may be the effect or the level left
How it was run: (§2)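 Vero cells (1 × 10^5) were grown for 2 days, then infected with 1 × 10^6 T. cruzi metacyclic forms, adding compound (10 µM) at the same time. Cultures were followed over days 1–8. Read-outs were % infected cells, mean amastigotes per infected cell, and trypomastigotes in the medium, each compared with an untreated control. Values are means of three separate experiments.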

Trypanosoma cruzi [9] = test: Inhibition of Iron superoxide dismutase in Trypanosoma cruzi epimastigotes at 2.5 uM
Trypanosoma cruzi [10] = test: Inhibition of Iron superoxide dismutase in Trypanosoma cruzi epimastigotes at 25 uM
Trypanosoma cruzi [11] = test: Inhibition of Iron superoxide dismutase in Trypanosoma cruzi epimastigotes at 125 uM
Trypanosoma cruzi [12] = test: Antiparasitic activity against Trypanosoma cruzi in Vero cells assessed as reduction of amastigotes at 10 uM on day 8 relative to control; assay type: functional; set-up: scale not given: the % may be the effect or the level left; how it was run: as §2
Trypanosoma cruzi [13] = test: Antiparasitic activity against Trypanosoma cruzi in Vero cells assessed as reduction of trypomastigotes at 10 uM on day 8 relative to control; assay type: functional; set-up: scale not given: the % may be the effect or the level left; how it was run: as §2

Chain of Superoxide dismutase [Cu-Zn] (Homo sapiens) (P00441 whole entry): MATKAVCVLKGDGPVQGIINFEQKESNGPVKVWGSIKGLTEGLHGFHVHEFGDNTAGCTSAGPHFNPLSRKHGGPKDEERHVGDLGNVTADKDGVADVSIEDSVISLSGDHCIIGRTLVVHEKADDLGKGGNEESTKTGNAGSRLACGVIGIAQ

IC50 (Trypanosoma cruzi [1]) | IC50 (Trypanosoma cruzi [2]) | IC50 (Trypanosoma cruzi [3]) | inhibition [5] | inhibition [6] | inhibition [7] | inhibition (Trypanosoma cruzi [9]) | inhibition (Trypanosoma cruzi [10]) | inhibition (Trypanosoma cruzi [11]) | Compound | IC50 at 72 h [4] | Activity (Trypanosoma cruzi [8]) | Activity (Trypanosoma cruzi [12]) | Activity (Trypanosoma cruzi [13])
51 µM | 46.9 µM | 13.7 µM | 7% | 22% | 27% | 80% | 93% | 94% | Clc1nnc(NCCCn2ccnc2)c2cc3ccccc3cc12 | 146 µM | 74% |  | 
61.1 µM | 35.1 µM | 14.2 µM | 0% | 5% | 6% | 46% | 53% | 86% | c1ccc2cc3c(NCCc4c[nH]cn4)nnc(NCCc4c[nH]cn4)c3cc2c1 |  | >50% |  | 
 |  |  |  |  |  |  |  |  | c1ccc2cc3c(NCCc4cnc[nH]4)nnc(NCCc4cnc[nH]4)c3cc2c1 | 88.7 µM |  |  | 
108 µM | 34.6 µM | < 0.3 µM | 0% | 0% | 11% | 50% | 91% | 100% | Clc1nnc(NCCc2c[nH]cn2)c2cc3ccccc3cc12 | 213 µM | 81% | 55% | >50%
53.4 µM | 34.8 µM | < 0.2 µM | 2% | 12% | 18% | 32% | 42% | 100% | c1ccc2cc3c(NCCCn4ccnc4)nnc(NCCCn4ccnc4)c3cc2c1 | 69.3 µM | 84% | 44% | >50%

Compound | IC50 (Trypanosoma cruzi [1]) | IC50 (Trypanosoma cruzi [2]) | IC50 (Trypanosoma cruzi [3]) | inhibition [5] | inhibition [6] | inhibition [7] | inhibition (Trypanosoma cruzi [9]) | inhibition (Trypanosoma cruzi [10]) | inhibition (Trypanosoma cruzi [11]) | IC50 at 72 h [4] | Activity (Trypanosoma cruzi [8]) | Activity (Trypanosoma cruzi [12]) | Activity (Trypanosoma cruzi [13])
O=C(Cn1ccnc1[N+](=O)[O-])NCc1ccccc1 [BENZNIDAZOLE] |  |  | 15.8 µM |  |  |  |  |  |  |  |  |  | 
